From ChEMBL document CHEMBL6103596, “Design, Synthesis, and Biological Evaluation of BODIPY-Caged Resiquimod as a Dual-Acting Phototherapeutic” (J Med Chem, 2025) come the findings set out here.

Series [1] has as its target T1, Toll-like receptor 7 (Homo sapiens) (UniProt Q9NYK1).
T1 sequence (whole entry): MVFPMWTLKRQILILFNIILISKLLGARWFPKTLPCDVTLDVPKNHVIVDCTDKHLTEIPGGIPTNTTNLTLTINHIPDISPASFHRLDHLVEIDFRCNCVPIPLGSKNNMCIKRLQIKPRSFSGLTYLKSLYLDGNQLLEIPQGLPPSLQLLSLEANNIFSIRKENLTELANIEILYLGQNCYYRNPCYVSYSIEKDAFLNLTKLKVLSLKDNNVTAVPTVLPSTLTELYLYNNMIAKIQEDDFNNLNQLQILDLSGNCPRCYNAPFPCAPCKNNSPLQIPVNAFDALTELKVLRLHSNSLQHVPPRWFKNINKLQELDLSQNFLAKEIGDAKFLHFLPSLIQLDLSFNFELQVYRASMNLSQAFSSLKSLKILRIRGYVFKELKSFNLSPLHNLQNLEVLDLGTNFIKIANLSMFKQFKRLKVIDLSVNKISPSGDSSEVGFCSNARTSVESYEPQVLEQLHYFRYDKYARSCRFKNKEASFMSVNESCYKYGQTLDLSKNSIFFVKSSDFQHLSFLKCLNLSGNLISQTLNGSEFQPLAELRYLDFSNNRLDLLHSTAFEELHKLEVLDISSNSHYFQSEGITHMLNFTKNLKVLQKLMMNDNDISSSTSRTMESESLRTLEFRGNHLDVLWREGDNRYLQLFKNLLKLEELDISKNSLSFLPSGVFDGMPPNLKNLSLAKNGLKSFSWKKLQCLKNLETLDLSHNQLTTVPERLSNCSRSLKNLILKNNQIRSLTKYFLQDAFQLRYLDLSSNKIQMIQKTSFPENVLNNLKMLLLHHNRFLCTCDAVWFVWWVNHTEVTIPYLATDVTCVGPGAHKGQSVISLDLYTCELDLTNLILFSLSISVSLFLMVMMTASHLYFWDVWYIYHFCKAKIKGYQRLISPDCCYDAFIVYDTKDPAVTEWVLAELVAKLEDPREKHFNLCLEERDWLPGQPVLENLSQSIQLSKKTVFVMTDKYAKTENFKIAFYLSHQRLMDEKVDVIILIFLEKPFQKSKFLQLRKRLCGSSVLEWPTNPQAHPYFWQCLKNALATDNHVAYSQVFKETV
In words: Activation of TLR7 in human AD293 cells assessed as IkappaB-alpha degradation at 10 uM preincubated with NAC followed by compound addition and measured after 30 mins under 650nm red light irradiation by Western blot analysis. Format: cell-based. The following applies: filed as activator. An outline of the steps: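 Stable TLR7-expressing AD293 line made by TLR7 plasmid transfection and hygromycin B selection (250 μg/mL, 10 days). Cells pretreated with N-acetyl-cysteine, then given 10 μM compound, with or without 30 min 650 nm red-light irradiation. Lysates run on 10% SDS-PAGE and blotted to PVDF. Total IκB probed (1:1000) with GAPDH loading control, ECL detection. Means of three experiments.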
(A western blot detects proteins with antibodies after separation by electrophoresis.)

The nature of series [2]: Induction of superoxide anion radical assessed as DMPO-O2 radical adduct formation under dark condition measured after 10 mins by ESR spectra analysis. Format: functional. A digest of the protocol:
(§1)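 ESR spectra recorded with DMPO as spin trap to detect superoxide and/or hydroxyl radical adducts, before and after 10 min irradiation of compound.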

Series [3] can be described thus: Thermal stability of compound in DMSO-d6 at 37.5 degree C measured before 24 hrs by 1H NMR spectroscopy analysis. It is filed as physicochemical. A digest of the protocol:
(§2)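 Compound in DMSO-d6 followed by 1H NMR. Degradation taken from the intensity of three signals (one resiquimod, one BODIPY, and the linkage NH), each relative to the DMSO-d6 internal standard, and the three averaged.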

For the next series, the system named is AD293. In words: Cytotoxicity against human AD293 cells assessed as cell viability at 0.1 to 10 uM incubated for 24 hrs by MTT assay. It is filed as toxicity, cell-based. The following applies: ad293, 24 h, dose 0.1-10 µM. A digest of the protocol: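 AD293 cells seeded at 4 × 10^4 cells/well in DMEM with 10% FBS. Next day, compound (100 nM, 1 μM, 10 μM) or vehicle added in serum-free DMEM for 24 h, no irradiation. MTT (5 mg/mL reagent) added for 3 h at 37 °C, formazan dissolved in DMSO, absorbance read at 590 nm. Triplicate wells, four independent experiments.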
A general note: Formazan colour is commonly taken as a measure of viable cells.

A short description of series [4]: Induction of hydroxyl radical assessed as DMPO-OH radical adduct formation under light irradiation measured after 10 mins by ESR spectra analysis. Format: functional. A digest of the protocol: as §1
The nature of series [5]: Thermal stability of compound in DMSO-d6 at 37.5 degree C measured after 3 days by 1H NMR spectroscopy analysis relative to control. To be noted: 72 h; time 3 day. It is filed as physicochemical. An outline of the steps: as §2
The nature of series [6]: Thermal stability of compound in DMSO-d6 at 37.5 degree C measured after 1 day by 1H NMR spectroscopy analysis relative to control. The following applies: 24 h. It is filed as physicochemical. An outline of the steps: as §2
Series [7] can be described thus: Photosensitizing ability of the compound assessed as singlet oxygen quantum yield under 600nm monochromatic light irradiation by DPBF based assay relative to control. Format: functional. A digest of the protocol:
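Singlet oxygen generation followed by the decrease in DPBF absorbance under irradiation. DPBF (20–25 μm) used at 5–10-fold excess over compound (2.5–5 μm).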

Series [8] in a line: Induction of superoxide anion radical assessed as DMPO-O2 radical adduct formation under light irradiation measured after 10 mins by ESR spectra analysis. It is filed as functional. An outline of the steps:
as §1

Molecules are shown by their SMILES. Calls of active or inactive are those of the source. No cut-off for these calls is given here.

Take `CCOCc1nc2c(NC(=O)OCC3=C4C(C)=CC(/C=C/c5ccc(OCCOCCOCCOC)cc5)=[N+]4[B-](C)(C)n4c(/C=C/c5ccc(OCCOCCOCCOC)cc5)cc(C)c43)nc3ccccc3c2n1CC(C)(C)O`: the result in series [1] was Active. The result in series [2], in [4] and in [8] was inactive. Besides, the Activity entry in [3] was “Not_active”; in the series with AD293, “Non-toxic”; in [5], 15%; in series [6] it was 7%; in series [7] it was 1.2%.
